Results on seven compounds are retold here after the M2OR odorant receptor database.

The first assay concerns the target T1, OR51B5 (Homo sapiens) (UniProt Q9H339).
T1 sequence (whole entry): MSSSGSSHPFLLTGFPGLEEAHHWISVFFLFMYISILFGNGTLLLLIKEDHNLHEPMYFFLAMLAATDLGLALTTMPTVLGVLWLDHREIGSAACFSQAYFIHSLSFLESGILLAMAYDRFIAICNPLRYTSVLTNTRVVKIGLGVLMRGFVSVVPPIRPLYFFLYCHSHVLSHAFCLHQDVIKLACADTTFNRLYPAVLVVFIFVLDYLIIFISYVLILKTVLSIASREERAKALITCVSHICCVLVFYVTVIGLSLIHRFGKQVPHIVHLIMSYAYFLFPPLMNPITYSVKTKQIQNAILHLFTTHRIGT
Particulars: stereoisomer not certain. The method, boiled down: (§1)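 Each entry records the cell line, G-protein, co-transfected protein and tags used. Methods varied with the source, often transient luciferase assays in mammalian cell lines. A receptor–molecule pair is called responsive (active) if the original authors judged its signal statistically different from baseline and non-responsive (inactive) otherwise.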
As to `Cc1c([N+](=O)[O-])c(C)c([N+](=O)[O-])c(C(C)(C)C)c1[N+](=O)[O-]`, the “odorant receptor agonist call” value was “inactive”. Take `C=CCOC(=O)Cc1ccccc1`: the “odorant receptor agonist call” value is “inactive”.

As to `COc1ccc(C=O)cc1`, the “odorant receptor agonist call” value was “inactive”.

For `Cc1cccc(C)c1`, the “odorant receptor agonist call” value is “inactive”.

A further assay deals with T2, OR51E1 (Homo sapiens) (UniProt Q8TCB6).
T2 sequence (whole entry): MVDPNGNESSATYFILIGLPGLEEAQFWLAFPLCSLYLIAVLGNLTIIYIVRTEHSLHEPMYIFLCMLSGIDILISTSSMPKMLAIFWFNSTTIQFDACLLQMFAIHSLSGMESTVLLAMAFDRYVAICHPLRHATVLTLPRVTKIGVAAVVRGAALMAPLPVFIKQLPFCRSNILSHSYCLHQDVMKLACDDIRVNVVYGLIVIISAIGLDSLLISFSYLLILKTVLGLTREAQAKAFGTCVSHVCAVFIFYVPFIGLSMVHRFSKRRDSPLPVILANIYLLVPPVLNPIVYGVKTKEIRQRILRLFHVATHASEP
Particulars: stereoisomer not certain. In outline: as §1
For `CCC1CCC(=O)O1` (stereo not drawn), the “odorant receptor agonist call” value is “inactive”. Take `O=c1cc(O)c2ccccc2o1`: the “odorant receptor agonist call” value is “inactive”.

For the compound `C=CCOC(=O)Cc1ccccc1`, the “odorant receptor agonist call” value is “inactive”.

On to `C=CCc1ccccc1`, for which the “odorant receptor agonist call” value was “inactive”.

In the next assay the target is T3, OR51E2 (Homo sapiens) (UniProt Q9H255).
T3 sequence (whole entry): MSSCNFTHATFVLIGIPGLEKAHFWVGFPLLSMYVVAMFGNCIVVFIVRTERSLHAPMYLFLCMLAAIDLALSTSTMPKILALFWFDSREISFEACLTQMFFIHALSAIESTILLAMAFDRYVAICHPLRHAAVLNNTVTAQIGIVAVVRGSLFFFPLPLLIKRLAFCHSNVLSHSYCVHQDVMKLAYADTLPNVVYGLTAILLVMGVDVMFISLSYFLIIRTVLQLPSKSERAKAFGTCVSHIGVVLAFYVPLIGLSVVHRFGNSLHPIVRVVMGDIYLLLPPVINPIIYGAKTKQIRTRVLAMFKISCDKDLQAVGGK
The settings on record: stereoisomer not certain. The method, boiled down:
as §1
As to `Cc1c([N+](=O)[O-])c(C)c([N+](=O)[O-])c(C(C)(C)C)c1[N+](=O)[O-]`, the “odorant receptor agonist call” value was “inactive”. `CCC1CCC(=O)O1` (stereo not drawn): the “odorant receptor agonist call” value is “inactive”. Consider `O=c1cc(O)c2ccccc2o1`, for which the “odorant receptor agonist call” value is “inactive”. For `C=CCOC(=O)Cc1ccccc1`, the “odorant receptor agonist call” value is “inactive”. Consider `C=CCc1ccccc1`, for which the “odorant receptor agonist call” value was “inactive”.
